ChEMBL document CHEMBL3580541, “Mebamamides A and B, Cyclic Lipopeptides Isolated from the Green Alga Derbesia marina” (J Nat Prod, 2015)
The source made the active and inactive calls. The rule behind the calls is not given here.

Columns and labels:
HL-60 [1] = assay: Induction of human HL60 cell differentiation into macrophages at 16 nM after 72 hrs by May-Giemsa staining based microscopy; format: functional
Procedure, shortened: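 HL60 cells were grown in RPMI with 10% heat-inactivated FBS, penicillin/streptomycin, amphotericin and L-glutamine at 37 °C in 5% CO2. They were seeded at 2 × 10^4 cells/well and treated for 72 h. Cells were washed once in PBS, stained with May–Giemsa, and examined by light microscopy for macrophage-like morphology.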

HL-60 [2] = assay: Induction of human HL60 cell phagocytotic activity at 16 nM after 48 hrs by trypan based fluorescent microscopy; format: functional
Procedure, shortened: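 HL60 cells were seeded at 2 × 10^4 cells/well. FITC-conjugated latex beads and agent were added together, with TPA at 16 nM as the reference, and cells were incubated for 48 h. Uptake was assessed by fluorescence microscopy using a commercial phagocytosis kit run per the manufacturer's protocol.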

HL-60 [3] = assay: Induction of human HL60 cell differentiation into macrophages at 100 uM after 72 hrs by May-Giemsa staining based microscopy; format: functional
Procedure, shortened: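 Differentiation was judged by morphology. HL60 cells were seeded at 2 × 10^4 cells/well in 200 μL medium, treated 72 h with 100 μM compound or 16 nM TPA, washed once in PBS, stained with May−Giemsa and examined by light microscopy.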

HL-60 [4] = assay: Cytotoxicity against human HL60 cells at 100 uM after 72 hrs by Trypan blue dye exclusion assay; format: functional, cell-based
Procedure, shortened: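 HL60 cells were seeded at 1 × 10^5 cells/well in 24-well plates and exposed to 100 μM compound for 72 h. They were then stained with 0.8 mg/mL trypan blue. Viability was determined by counting stained (dead) cells.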

HeLa [5] = assay: Cytotoxicity against human HeLa cells at 100 uM after 72 hrs by Trypan blue dye exclusion assay; format: functional, cell-based; settings: in the assay text read “MTT assay” for “Trypan blue dye exclusion assay”
Procedure, shortened: (§1)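 MTT read-out of proliferation. HeLa cells were grown in supplemented DMEM with 10% heat-inactivated FBS, seeded at 2 × 10^4 cells/well and cultured overnight. HL60 cells were grown in supplemented RPMI with 10% FBS and seeded at 1 × 10^5 cells/well. Compounds were added at 0.1−100 μM and incubated 72 h at 37 °C, 5% CO2.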

HL-60 [6] = assay: Induction of human HL60 cell phagocytotic activity at 100 uM after 48 hrs by trypan based fluorescent microscopy; format: functional
Procedure, shortened: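 Phagocytosis was run with a commercial kit. HL60 cells were seeded at 2 × 10^4 cells/well in 200 μL medium, given 20 μL FITC-conjugated latex bead suspension plus 100 μM compound or 16 nM TPA, incubated 48 h and examined by fluorescence microscopy.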

HL-60 [7] = assay: Induction of cell adhesion in human HL60 cells at 100 uM measured upto 72 hrs by hemocytometry; format: functional, cell-based
Procedure, shortened: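 HL60 cells were seeded at 1 × 10^5 cells/well in 200 μL medium and given 100 μM compound; TPA at 16 nM served as comparator. Both fractions were counted by hemocytometer. Means ± SD of quadruplicate determinations.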

HL-60 [8] = assay: Cytotoxicity against human HL60 cells after 72 hrs by Trypan blue dye exclusion assay; format: functional, cell-based; settings: HL-60, 72 h, in the assay text read “MTT assay” for “Trypan blue dye exclusion assay”; procedure, shortened: as §1
HeLa [9] = assay: Cytotoxicity against human HeLa cells after 72 hrs by Trypan blue dye exclusion assay; format: functional, cell-based; settings: in the assay text read “MTT assay” for “Trypan blue dye exclusion assay”; procedure, shortened: as §1

| Compound | Activity (HL-60 [1]) | Activity (HL-60 [2]) | Activity (HL-60 [3]) | growth inhibition (GI) (HL-60 [4]) | growth inhibition (GI) (HeLa [5]) | Activity (HL-60 [6]) | Activity (HL-60 [7]) | IC50 (HL-60 [8]) [µM] | IC50 (HeLa [9]) [µM] |
| --- | --- | --- | --- | --- | --- | --- | --- | --- | --- |
| CCCCCCCCCCCCCC(=O)O[C@@H]1[C@@H](C)[C@@]2(O)[C@@H](C=C(CO)C[C@]3(O)C(=O)C(C)=C[C@@H]23)[C@@H]2C(C)(C)[C@]12OC(C)=O | Active | Active |  |  |  |  |  |  |  |
| CC(C)C[C@H](NC(=O)[C@@H](CO)NC(=O)C[C@H](O)CCCC[C@H](O)C(C)C)C(=O)N1CCC[C@H]1C(=O)N[C@H](C)C(=O)N[C@@H]1C(=O)N[C@H](Cc2ccccc2)C(=O)N2CCC[C@H]2C(=O)N[C@H](CC(C)C)C(=O)N[C@@H](C(C)C)C(=O)O[C@@H]1C |  |  | Active | inactive | inactive | Active | Active |  |  |
| CC(=O)O[C@@H](CCCC[C@@H](O)CC(=O)N[C@H](CO)C(=O)N[C@@H](CC(C)C)C(=O)N1CCC[C@H]1C(=O)N[C@H](C)C(=O)N[C@@H]1C(=O)N[C@H](Cc2ccccc2)C(=O)N2CCC[C@H]2C(=O)N[C@H](CC(C)C)C(=O)N[C@@H](C(C)C)C(=O)O[C@@H]1C)C(C)C |  |  |  |  |  |  | inactive | 19 | 48 |
